Experimental findings from ChEMBL document CHEMBL1126712, “Design, synthesis, and pharmacological evaluation of potent xanthone dicarboxylic acid leukotriene B4 receptor antagonists” (J Med Chem, 1993) are described below.

Experiment [1] concerns the target T1, Leukotriene B4 receptor 1 (Homo sapiens, UniProt Q15722). As to the kind of experiment: Relative potency against LTB4 receptor was determined.
The target in experiment [2] is T1, Leukotriene B4 receptor 1. As to the kind of experiment: Inhibition of specific binding of LTB4 ( 0.1 nM) to receptors on intact human neutrophils. The essentials:
(§1)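 Intact human neutrophils from heparinized venous blood of normal volunteers, isolated by Ficoll-Hypaque centrifugation, dextran 70 sedimentation and hypotonic lysis (≥90% neutrophils, ≥90% viable). Cells at 2 × 10⁷/mL in Ca/Mg-free Hanks' with 0.1% ovalbumin, [³H]LTB₄ final 0.1 nM, compound in DMSO (final 1.9%). Incubation 10 min at 4 °C, harvest, scintillation counting. Nonspecific binding from 10 000-fold excess unlabeled LTB₄. Triplicate tubes.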

Experiment [3] has as its target T1, Leukotriene B4 receptor 1. As to the kind of experiment: Inhibition of binding of [3H]LTB4 to receptor […]. The essentials: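 Intact human neutrophils isolated from heparinized blood of normal volunteers (Ficoll-Hypaque, dextran sedimentation, hypotonic lysis) were suspended at 2 × 10⁷ cells/mL in Ca/Mg-free HBSS with 0.1% ovalbumin. Tubes held 0.1 nM final [³H]LTB₄ and compound in DMSO (1.9% final), ran 10 min at 4 °C, then were harvested for scintillation counting. Triplicate tubes; nonspecific binding set with 10 000-fold unlabeled LTB₄.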

Experiment [4] is filed under the species Homo sapiens. As to the kind of experiment: Inhibition of luminol-dependent chemiluminescence induced by stimulating the neutrophil cells with LTB4. The experiment is classed as functional, cell-based. The essentials: (§2)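 Luminol-dependent chemiluminescence of human neutrophils (1 × 10⁷/mL) in Ca/Mg-free Dulbecco's PBS, pH 7.4, with cytochalasin B, stirred at 900 rpm and 37 °C in an aggregometer. Antagonist was added at 2 min, then Ca²⁺/Mg²⁺. After 1 min, luminol and agonist (LTB₄ or FMLP, 30 nM) were added and the maximum response recorded. Cells from five individuals.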

For experiment [5], the species on record is Homo sapiens. As to the kind of experiment: Inhibition of luminol-dependent chemiluminescence induced by stimulating the neutrophil cells with FMLP (N-formyl-L-methionyl-L-leucyl-l-phenylalanine). The experiment is classed as functional, cell-based. Summed up: as §2
Experiment [6] is filed under the species Homo sapiens. The experiment can be described thus: The antagonist activity measured as blockade of the FMLP reaction in neutrophils. In kind it is functional. The essentials: as §2
The species named for experiment [7] is Homo sapiens. As to the kind of experiment: Inhibition of LTB-4 induced chemotaxis of human neutrophils. In kind it is functional.
Experiment [8] is filed under the species Homo sapiens. The experiment can be described thus: The activity of suppression of the FMLP-mediated response. In kind it is functional. The essentials: as §2
For experiment [9], the target named is T1, Leukotriene B4 receptor 1. As to the kind of experiment: Inhibition constant against binding of [3H]LTB4 to human neutrophils. Summed up:
as §1

For experiment [10], the species on record is Homo sapiens. As to the kind of experiment: LTB4-induced chemotaxis of the human neutrophils. The experiment is classed as functional.

T1 sequence (Q15722 whole entry): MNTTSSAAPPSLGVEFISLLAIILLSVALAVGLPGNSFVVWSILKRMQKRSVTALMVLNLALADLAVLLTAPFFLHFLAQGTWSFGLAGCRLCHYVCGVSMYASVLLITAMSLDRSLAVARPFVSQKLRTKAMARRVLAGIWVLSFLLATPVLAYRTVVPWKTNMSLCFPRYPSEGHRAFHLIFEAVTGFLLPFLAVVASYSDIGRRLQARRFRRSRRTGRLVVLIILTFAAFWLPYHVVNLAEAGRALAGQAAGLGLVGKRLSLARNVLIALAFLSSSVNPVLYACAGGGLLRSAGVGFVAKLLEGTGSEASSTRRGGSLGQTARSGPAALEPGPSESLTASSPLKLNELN

Turning to `CCCCCCCCCCOc1cc2oc3c(C(=O)O)cccc3c(=O)c2cc1CCC(=O)O`, the Relative potency in experiment [1] is 1.2. The IC50 in experiment [2] came to 1770 nM.

Consider `COc1ccc(/C=C/CCCCOc2ccc(C(=O)c3cccc(C(=O)O)c3)cc2CCC(=O)O)cc1`, for which the IC50 in experiment [3] came to 1.9 nM.

Consider `CCCCCCCCCCOc1cc2oc3ccc(C(=O)O)cc3c(=O)c2cc1CCC(=O)O`, for which the Relative potency in experiment [1] is 2.5. In experiment [2], the IC50 stood at 832 nM.

Compound `CCCCCCCCCCOc1ccc2c(=O)c3cccc(C(=O)O)c3oc2c1CCC(=O)O` showed a Relative potency in experiment [1] of 1. In experiment [2], this compound gave an IC50 of 2100 nM.

`CCCCCCCCCCOc1ccc(C(=O)c2cccc(C(=O)O)c2)cc1CCC(=O)O` returned a Relative potency in [1] of 10. The same compound came in with an IC50 in experiment [2] of 210 nM.

As for `CCCCCCCCCCOc1ccc2c(=O)c3cc(C(=O)O)ccc3oc2c1CCC(=O)O`, the IC50 is 342 nM in the experiment filed under Homo sapiens [4]; 734 nM in the experiment listed under Homo sapiens [5]; 1210 nM in the experiment filed under Homo sapiens [6]; 7900 nM in the experiment filed under Homo sapiens [7]; 43 nM in experiment [2]. This compound yielded a Relative potency in experiment [1] of 49.

With `COc1ccc(/C=C/CCCCOc2ccc3c(=O)c4cc(C(=O)O)ccc4oc3c2CCC(=O)O)cc1`, the 50% inhibitory concentration (IC50) in the experiment listed under Homo sapiens [4] stood at 55 nM; in the experiment filed under Homo sapiens [5], 1600 nM; in the experiment listed under Homo sapiens [8], 2170 nM; in the experiment listed under Homo sapiens [10], 899 nM; in experiment [2] it was 6.2 nM. In experiment [1], the Relative potency worked out at 338. The compound also had a Ki in [9] of 5.9 nM.
